Reference: ChEMBL document CHEMBL1156486, “Discovery and characterization of a novel inhibitor of matrix metalloprotease-13 that reduces cartilage damage in vivo without joint fibroplasia side effects” (J Biol Chem, 2007)
Converted amounts (≈) assume the structure as drawn. The source made the active and inactive calls. No cut-off for these calls is given here.

Tests used:
Matrilysin = target: T1, Matrilysin (Homo sapiens, UniProt P09237); assay: Inhibition of MMP7
T1 sequence (P09237 whole entry): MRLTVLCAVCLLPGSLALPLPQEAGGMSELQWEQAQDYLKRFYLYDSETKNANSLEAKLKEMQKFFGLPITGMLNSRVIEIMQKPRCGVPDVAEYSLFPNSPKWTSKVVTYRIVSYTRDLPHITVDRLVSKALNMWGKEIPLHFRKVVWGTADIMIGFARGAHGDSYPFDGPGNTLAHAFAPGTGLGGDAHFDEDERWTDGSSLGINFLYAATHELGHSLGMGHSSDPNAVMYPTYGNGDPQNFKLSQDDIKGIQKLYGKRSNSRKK
Summary of the method: (§1)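 Buffer: 50 mM Hepes pH 7.0, 10 mM CaCl2, 1 mM DTNB, 0.005% Brij 35, 1% final DMSO. […] Initial rate read as A412 increase at 25 °C. At least triplicate inhibitor titrations. % of control activity fit to a sloped IC50 equation.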

[1] = target: T2, Matrix metalloproteinase-17 (Homo sapiens, UniProt Q9ULZ9); assay: Inhibition of MMP17 catalytic domain; summary of the method: as §1
T2 sequence (Q9ULZ9 whole entry): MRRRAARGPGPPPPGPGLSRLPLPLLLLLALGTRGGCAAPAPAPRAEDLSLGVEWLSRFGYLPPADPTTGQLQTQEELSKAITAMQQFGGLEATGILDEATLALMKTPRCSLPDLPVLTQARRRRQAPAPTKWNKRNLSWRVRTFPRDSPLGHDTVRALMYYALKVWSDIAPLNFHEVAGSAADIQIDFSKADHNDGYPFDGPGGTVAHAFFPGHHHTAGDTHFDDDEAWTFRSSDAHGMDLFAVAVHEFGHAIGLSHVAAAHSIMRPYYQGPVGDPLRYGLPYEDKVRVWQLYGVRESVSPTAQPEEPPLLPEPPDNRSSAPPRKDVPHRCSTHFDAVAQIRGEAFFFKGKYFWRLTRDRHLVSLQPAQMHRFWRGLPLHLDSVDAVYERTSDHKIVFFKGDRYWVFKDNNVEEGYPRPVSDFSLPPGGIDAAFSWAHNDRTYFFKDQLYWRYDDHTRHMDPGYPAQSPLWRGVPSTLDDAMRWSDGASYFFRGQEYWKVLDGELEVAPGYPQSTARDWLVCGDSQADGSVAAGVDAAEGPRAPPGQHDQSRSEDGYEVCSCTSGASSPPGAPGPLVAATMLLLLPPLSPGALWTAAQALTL

Stromelysin-1 = Stromelysin-1 (Homo sapiens, UniProt P08254); assay: Inhibition of MMP3 catalytic domain; summary of the method: as §1
Chain of Stromelysin-1 (P08254 whole entry, the tested form may be a part): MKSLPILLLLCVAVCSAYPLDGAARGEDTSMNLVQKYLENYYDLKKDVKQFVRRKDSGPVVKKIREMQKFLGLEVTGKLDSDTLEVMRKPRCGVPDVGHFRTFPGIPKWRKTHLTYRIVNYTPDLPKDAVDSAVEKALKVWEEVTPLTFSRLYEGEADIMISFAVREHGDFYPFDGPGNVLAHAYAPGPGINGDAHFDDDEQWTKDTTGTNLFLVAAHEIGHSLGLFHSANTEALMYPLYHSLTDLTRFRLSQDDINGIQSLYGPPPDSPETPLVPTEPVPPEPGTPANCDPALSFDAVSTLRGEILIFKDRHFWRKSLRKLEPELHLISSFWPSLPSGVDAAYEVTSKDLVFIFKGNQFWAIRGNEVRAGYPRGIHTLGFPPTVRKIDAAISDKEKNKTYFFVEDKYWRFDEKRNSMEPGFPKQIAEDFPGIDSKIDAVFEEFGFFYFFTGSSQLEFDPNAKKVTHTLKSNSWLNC

Collagenase 3 = Collagenase 3 (Homo sapiens, UniProt P45452)
[2] = target: Macrophage metalloelastase (Homo sapiens, UniProt P39900); assay: Inhibition of MMP12 catalytic domain; summary of the method: as §1
Chain of Macrophage metalloelastase (P39900 whole entry, the tested form may be a part): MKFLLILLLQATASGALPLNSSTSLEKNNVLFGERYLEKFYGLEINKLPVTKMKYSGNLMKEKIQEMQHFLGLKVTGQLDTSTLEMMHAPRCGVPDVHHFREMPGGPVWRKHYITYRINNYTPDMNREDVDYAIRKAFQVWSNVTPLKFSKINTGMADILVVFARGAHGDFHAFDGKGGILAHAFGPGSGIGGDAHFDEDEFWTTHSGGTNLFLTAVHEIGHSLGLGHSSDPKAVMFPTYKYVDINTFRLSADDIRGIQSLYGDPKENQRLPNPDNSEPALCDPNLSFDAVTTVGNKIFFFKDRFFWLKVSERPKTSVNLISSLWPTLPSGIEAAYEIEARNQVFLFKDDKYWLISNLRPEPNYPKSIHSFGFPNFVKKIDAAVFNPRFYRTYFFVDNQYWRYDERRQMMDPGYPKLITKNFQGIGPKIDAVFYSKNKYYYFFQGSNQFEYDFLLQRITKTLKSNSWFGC

[3] = target: Matrix metalloproteinase-14 (Homo sapiens, UniProt P50281); assay: Inhibition of MMP14 catalytic domain; summary of the method: as §1
Rattus norvegicus [4] = assay: Toxicity in Sprague-Dawley rat model of musculoskeletal syndrome side effect assessed as induction of joint fibroplasia at 2000 mg/kg/day, po after 14 days; type: organism-based; parameters: route oral; conditions: in vivo, 336 h
Summary of the method: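 Sprague-Dawley rats (6/sex) given vehicle or 2000 mg/kg/day orally for 14 days; a non-selective hydroxamate MMP inhibitor at 2000 mg/kg/day as positive control. Calcaneon tendon and femorotibial, tibiotarsal, humeroradial joints taken bilaterally; femorotibial joints formalin-fixed, decalcified, H&E-stained, examined by light microscopy for fibroplasia.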

[5] = Drug level in Sprague-Dawley rat model of musculoskeletal syndrome side effect at 2000 mg/kg/day, po after 14 days; type: ADME, organism-based; parameters: route oral; conditions: in vivo
[6] = system: O=C(OCc1ccccc1)c1cn2c(=O)n(Cc3ccccc3)c(=O)cc2s1; conditions: Homo sapiens
Interstitial collagenase = target: T3, Interstitial collagenase (Homo sapiens, UniProt P03956); assay: Inhibition of MMP1
T3 sequence (P03956 whole entry): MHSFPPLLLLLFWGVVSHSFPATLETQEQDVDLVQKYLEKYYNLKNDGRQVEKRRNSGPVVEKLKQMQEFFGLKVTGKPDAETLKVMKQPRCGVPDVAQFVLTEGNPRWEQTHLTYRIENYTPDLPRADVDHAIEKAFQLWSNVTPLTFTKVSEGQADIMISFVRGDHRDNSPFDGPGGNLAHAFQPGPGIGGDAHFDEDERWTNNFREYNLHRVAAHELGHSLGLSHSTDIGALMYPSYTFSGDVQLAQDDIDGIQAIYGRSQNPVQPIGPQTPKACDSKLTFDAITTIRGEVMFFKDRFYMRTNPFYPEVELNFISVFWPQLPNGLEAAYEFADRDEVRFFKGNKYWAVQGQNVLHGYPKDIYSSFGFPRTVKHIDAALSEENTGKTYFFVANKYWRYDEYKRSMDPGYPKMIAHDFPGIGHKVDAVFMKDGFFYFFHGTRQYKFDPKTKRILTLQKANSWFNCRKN

[7] = target: Matrix metalloproteinase-9 (Homo sapiens, UniProt P14780); assay: Inhibition of MMP9
Chain of Matrix metalloproteinase-9 (P14780 whole entry, the tested form may be a part): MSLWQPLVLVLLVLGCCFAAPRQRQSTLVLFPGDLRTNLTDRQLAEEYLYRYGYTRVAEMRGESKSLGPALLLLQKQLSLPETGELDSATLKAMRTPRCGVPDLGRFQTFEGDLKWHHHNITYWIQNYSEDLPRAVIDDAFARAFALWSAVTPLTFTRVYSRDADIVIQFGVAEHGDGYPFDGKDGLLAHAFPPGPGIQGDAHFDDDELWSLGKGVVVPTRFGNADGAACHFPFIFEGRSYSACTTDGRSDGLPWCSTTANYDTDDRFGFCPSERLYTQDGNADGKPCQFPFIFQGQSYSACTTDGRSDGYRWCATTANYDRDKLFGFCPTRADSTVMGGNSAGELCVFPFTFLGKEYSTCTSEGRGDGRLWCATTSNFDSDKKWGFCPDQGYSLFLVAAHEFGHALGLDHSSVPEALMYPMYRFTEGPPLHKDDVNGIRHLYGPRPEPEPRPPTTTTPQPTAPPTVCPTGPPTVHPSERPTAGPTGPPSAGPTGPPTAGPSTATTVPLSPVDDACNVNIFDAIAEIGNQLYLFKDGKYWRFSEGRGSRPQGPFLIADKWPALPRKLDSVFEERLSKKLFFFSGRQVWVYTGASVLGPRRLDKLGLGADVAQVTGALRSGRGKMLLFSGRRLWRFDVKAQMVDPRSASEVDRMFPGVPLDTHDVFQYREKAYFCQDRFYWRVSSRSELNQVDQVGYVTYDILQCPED

Neutrophil collagenase = Neutrophil collagenase (Homo sapiens, UniProt P22894); assay: Inhibition of MMP8 catalytic domain
Chain of Neutrophil collagenase (P22894 whole entry, the tested form may be a part): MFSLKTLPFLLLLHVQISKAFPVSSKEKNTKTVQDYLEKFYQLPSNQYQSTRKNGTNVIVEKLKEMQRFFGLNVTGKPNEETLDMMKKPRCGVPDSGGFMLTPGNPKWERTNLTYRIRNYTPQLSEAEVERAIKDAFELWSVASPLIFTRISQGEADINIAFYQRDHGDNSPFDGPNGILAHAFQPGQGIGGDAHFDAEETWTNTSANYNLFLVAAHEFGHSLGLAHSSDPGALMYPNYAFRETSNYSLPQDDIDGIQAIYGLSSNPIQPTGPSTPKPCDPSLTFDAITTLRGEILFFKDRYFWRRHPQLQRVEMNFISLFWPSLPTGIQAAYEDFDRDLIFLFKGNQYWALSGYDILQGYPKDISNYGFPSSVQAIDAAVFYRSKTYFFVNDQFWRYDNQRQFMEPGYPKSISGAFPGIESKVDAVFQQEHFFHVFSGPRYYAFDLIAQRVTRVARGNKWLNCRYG

[8] = target: 72 kDa type IV collagenase (Homo sapiens, UniProt P08253); assay: Inhibition of MMP2
Chain of 72 kDa type IV collagenase (P08253 whole entry): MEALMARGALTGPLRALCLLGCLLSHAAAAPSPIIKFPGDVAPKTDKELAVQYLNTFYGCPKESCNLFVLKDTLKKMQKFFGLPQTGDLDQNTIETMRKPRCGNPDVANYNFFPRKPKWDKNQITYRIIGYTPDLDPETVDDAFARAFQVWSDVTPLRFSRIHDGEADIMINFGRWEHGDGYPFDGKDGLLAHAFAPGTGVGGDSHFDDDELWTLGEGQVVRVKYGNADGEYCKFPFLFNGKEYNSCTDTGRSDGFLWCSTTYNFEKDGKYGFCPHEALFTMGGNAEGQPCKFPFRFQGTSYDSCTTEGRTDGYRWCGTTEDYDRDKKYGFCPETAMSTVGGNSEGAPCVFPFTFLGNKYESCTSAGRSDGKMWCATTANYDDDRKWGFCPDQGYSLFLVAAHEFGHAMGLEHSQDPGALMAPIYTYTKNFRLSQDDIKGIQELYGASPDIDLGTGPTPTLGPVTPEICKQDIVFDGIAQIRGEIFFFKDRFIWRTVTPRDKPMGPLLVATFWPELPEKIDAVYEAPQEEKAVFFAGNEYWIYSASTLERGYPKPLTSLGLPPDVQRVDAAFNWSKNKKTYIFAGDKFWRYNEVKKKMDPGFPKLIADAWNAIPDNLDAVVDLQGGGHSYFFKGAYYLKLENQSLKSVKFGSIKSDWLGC

Oryctolagus cuniculus [9] = assay: Inhibition of cartilage damage in New Zealand white rabbit osteoarthritis model assessed as reduction of cartilage lesion on tibial plateau at 30 mg/kg, po twice daily after 5 weeks relative to control; type: functional; parameters: scale not given: the % may be the effect or the level left
Summary of the method: (§2)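 Oral dosing 30 mg/kg or vehicle twice daily from day 1 post-op for 5 weeks. Joints removed, stained with India ink; two-dimensional lesion areas on tibial plateaus and femoral condyles measured; means ± S.E., compared to vehicle.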

[10] = Plasma concentration in New Zealand white rabbit osteoarthritis model at 30 mg/kg, po twice daily after 5 weeks; type: ADME, organism-based, Oryctolagus cuniculus; parameters: dose 30 mg/kg, route oral
[11] = Solubility in phosphate buffer at pH 6; type: physicochemical
[12] = target: T4, A disintegrin and metalloproteinase with thrombospondin motifs 5 (Homo sapiens, UniProt Q9UNA0); assay: Inhibition of human ADAMTS5 assessed as cleavage of aggrecan substrate
T4 sequence (Q9UNA0 whole entry): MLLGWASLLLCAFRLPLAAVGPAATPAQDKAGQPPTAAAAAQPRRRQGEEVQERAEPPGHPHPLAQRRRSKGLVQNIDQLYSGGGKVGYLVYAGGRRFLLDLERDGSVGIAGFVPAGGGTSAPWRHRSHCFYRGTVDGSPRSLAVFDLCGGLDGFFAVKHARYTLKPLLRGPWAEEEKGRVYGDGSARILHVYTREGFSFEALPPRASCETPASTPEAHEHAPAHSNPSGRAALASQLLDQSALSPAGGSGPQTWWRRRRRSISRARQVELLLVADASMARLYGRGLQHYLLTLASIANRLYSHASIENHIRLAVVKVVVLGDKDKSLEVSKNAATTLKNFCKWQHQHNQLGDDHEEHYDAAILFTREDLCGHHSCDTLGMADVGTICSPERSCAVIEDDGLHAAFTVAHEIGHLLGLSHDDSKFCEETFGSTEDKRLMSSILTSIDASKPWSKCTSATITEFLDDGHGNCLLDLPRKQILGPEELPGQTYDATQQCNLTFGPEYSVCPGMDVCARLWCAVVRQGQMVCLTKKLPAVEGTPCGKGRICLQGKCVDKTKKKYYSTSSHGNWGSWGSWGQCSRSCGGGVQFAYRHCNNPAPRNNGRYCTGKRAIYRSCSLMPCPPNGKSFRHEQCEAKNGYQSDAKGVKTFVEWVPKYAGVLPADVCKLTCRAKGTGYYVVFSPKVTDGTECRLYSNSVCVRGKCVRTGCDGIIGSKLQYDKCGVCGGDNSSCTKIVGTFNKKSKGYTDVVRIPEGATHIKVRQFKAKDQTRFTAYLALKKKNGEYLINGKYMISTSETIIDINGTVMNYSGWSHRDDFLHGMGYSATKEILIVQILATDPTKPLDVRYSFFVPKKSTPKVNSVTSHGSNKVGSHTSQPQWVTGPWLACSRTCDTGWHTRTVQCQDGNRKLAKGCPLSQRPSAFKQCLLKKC
Summary of the method: (§3)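 Isolated human enzyme with native aggrecan as substrate. Cleavage quantified using the BC-3 neoepitope antibody.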

[13] = AUC (0 to 24 hrs) in New Zealand white rabbit osteoarthritis model at 30 mg/kg, po twice daily after 5 weeks; type: ADME, organism-based, Oryctolagus cuniculus; parameters: time < 24 hr, dose 30 mg/kg, route oral; conditions: in vivo
Rattus norvegicus [14] = assay: Inhibition of human MMP13-induced type 2 collagen degradation in rat cartilage damage model assessed as type2 collagen neoepitope biomarker level at 0.1 mg/kg, po by enzyme-linked immunosorbent assay; type: functional, organism-based; parameters: dose 0.1 mg/kg
Summary of the method: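 Rats (12 per group) dosed orally with vehicle or various doses; 3 h later knees injected intra-articularly with 12 µg activated full-length human MMP13. Sacrifice 2 h after injection; synovial space lavaged twice with 80 µl saline. Type II collagen neoepitope in lavage quantified by ELISA.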

Cartilage tissue = assay: Inhibition of IL1alpha and oncostatin M-stimulated hydroxyproline release from bovine nasal cartilage; type: functional, tissue-based; conditions: Bos taurus
Summary of the method: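 Bovine nasal cartilage explants (1 × 3 mm, 9 per group) cultured 2 weeks with interleukin-1 (50 ng/ml) plus oncostatin M (50 ng/ml), with vehicle or up to 10 µM inhibitor. Medium refreshed twice weekly and pooled for hydroxyproline assay; remaining cartilage papain-digested and its hydroxyproline measured. IC50 taken from a plot of inhibition of cartilage degradation; means ± S.E.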

[15] = target: T5, A disintegrin and metalloproteinase with thrombospondin motifs 4 (Homo sapiens, UniProt O75173); assay: Inhibition of human ADAMTS4 assessed as cleavage of aggrecan substrate; summary of the method: as §3
T5 sequence (O75173 whole entry): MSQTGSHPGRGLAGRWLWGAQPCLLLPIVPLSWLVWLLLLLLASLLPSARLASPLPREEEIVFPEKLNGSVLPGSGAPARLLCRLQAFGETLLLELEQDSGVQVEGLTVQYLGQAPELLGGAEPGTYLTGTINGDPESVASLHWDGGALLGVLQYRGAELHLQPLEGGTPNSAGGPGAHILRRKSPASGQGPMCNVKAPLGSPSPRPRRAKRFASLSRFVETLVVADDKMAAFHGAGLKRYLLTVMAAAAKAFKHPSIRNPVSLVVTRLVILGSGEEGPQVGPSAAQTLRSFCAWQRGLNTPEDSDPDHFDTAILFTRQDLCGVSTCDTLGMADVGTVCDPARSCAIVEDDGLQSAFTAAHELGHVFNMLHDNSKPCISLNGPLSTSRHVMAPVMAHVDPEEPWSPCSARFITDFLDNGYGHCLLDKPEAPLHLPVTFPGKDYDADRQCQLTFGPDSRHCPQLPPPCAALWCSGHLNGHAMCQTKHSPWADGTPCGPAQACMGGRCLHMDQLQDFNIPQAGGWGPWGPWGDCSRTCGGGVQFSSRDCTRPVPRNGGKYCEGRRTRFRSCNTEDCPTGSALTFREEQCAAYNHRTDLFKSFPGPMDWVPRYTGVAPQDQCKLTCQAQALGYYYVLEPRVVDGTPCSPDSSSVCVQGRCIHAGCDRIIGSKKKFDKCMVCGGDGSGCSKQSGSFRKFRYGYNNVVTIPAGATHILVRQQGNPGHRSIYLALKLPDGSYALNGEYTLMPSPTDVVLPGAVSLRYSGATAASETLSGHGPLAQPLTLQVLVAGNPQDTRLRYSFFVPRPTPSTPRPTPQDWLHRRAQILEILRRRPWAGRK

Oryctolagus cuniculus [16] = assay: Inhibition of cartilage damage in New Zealand white rabbit osteoarthritis model assessed as reduction of cartilage lesion on femoral condyles at 30 mg/kg, po twice daily after 5 weeks relative to control; type: functional, Condyle; parameters: scale not given: the % may be the effect or the level left; summary of the method: as §2
[17] = Solubility in phosphate buffer at pH 7.5; type: physicochemical
[18] = AUC (0 to 24 hrs) in Sprague-Dawley rat model of musculoskeletal syndrome side effect at 2000 mg/kg/day, po after 14 days; type: ADME, organism-based; parameters: time < 24 hr, dose 2000 mg/kg/day, route oral; conditions: in vivo
[19] = Solubility in phosphate buffer at pH 6.5; type: physicochemical

Compound: CNC(=O)[C@H](Cc1c[nH]c2ccccc12)NC(=O)[C@@H](CC(=O)NO)CC(C)C [ILOMASTAT]
- IC50 (Matrilysin): 0.033 µM
- IC50 [1]: 0.0034 µM
- IC50 (Stromelysin-1): 0.007 µM
- IC50 (Collagenase 3): 0.0052 µM
- IC50 [2]: 0.0051 µM
- IC50 [3]: 0.0047 µM

Compound: CC(C)[C@@H](NS(=O)(=O)c1ccc(-c2ccc(Br)cc2)cc1)C(=O)NO
- Activity (Rattus norvegicus [4]): Toxic
- AUC at 336 h [5]: 94 µg·h/mL

Compound: Collagenase 3 (Homo sapiens) (from UniProt P45452)
- Km [6]: 48 µM

Compound: O=C(OCc1ccccc1)c1cn2c(=O)n(Cc3ccccc3)c(=O)cc2s1
- IC50 (Matrilysin): > 100 µM
- IC50 (Interstitial collagenase): > 100 µM
- IC50 [1]: > 100 µM
- IC50 (Stromelysin-1): > 100 µM
- IC50 [7]: > 100 µM
- IC50 (Neutrophil collagenase): > 100 µM
- IC50 [2]: > 100 µM
- IC50 [8]: > 100 µM
- IC50 [3]: > 100 µM

Compound: Cn1c(=O)n(Cc2ccc(C(=O)O)cc2)c(=O)c2cc(C#CCc3ccccc3)ccc21
- IC50 (Matrilysin): > 30 µM
- IC50 (Interstitial collagenase): > 30 µM
- Activity (Oryctolagus cuniculus [9]): 68%
- AUC at 840 h [10]: 200 µg·h/mL
- IC50 [1]: > 30 µM
- IC50 (Stromelysin-1): > 30 µM
- solubility [11]: 20 µM (≈ 8.49 µg/mL)
- IC50 [12]: > 25 µM
- IC50 [7]: > 100 µM
- AUC at 24 h [13]: 6 µg·h/mL
- Activity (Rattus norvegicus [14]): Active
- IC50 (Neutrophil collagenase): > 100 µM
- IC50 (Cartilage tissue): 1.3 µM
- IC50 [15]: > 25 µM
- IC50 [2]: > 100 µM
- Activity (Rattus norvegicus [4]): Non-toxic
- AUC at 336 h [5]: 30 µg·h/mL
- IC50 [8]: > 30 µM
- Activity (Oryctolagus cuniculus [16]): 51%
- IC50 [3]: > 30 µM
- solubility [17]: < 3 µM
- AUC at 24 h [18]: 1010 µg·h/mL
- solubility [19]: < 3 µM
